Data set [1] has as its target T1, Pteridine reductase, putative (Trypanosoma brucei) (UniProt Q581W1).
T1 sequence (whole entry): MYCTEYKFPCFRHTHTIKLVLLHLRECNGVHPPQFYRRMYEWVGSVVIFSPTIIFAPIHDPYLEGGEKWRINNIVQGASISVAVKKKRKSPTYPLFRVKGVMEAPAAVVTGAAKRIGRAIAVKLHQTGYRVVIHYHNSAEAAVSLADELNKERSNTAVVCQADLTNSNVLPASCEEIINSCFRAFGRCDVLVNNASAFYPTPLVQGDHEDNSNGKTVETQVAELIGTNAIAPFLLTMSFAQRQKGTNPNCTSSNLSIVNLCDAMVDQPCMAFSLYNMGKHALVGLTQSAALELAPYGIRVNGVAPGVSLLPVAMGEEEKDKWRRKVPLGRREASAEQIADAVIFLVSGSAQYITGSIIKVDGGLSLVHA
Briefly: Inhibition of Trypanosoma brucei pteridine reductase 1 at 100 uM. A digest of the protocol: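 TbPTR1 activity followed by cytochrome c reduction coupled to enzymatic tetrahydrobiopterin production: 20 mM sodium citrate, 1 mM EDTA, H2B (0.35 μM), cytc (81 μM), NADPH (100 μM), pH 6.0. Absorbance at 550 nm read within the linear phase. Fragment hits tested once at 100 μM as percent inhibition.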

Data set [2] concerns the target T2, Pteridine reductase, putative (Trypanosoma brucei, UniProt Q581W1).
T2 sequence (Q581W1 whole entry): T1 sequence (whole entry)
The experiment in a line: Apparent inhibition of Trypanosoma brucei pteridine reductase 1-mediated reduction of cytochrome c. The note with it: read-out: Ki(app). A digest of the protocol:
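TbPTR1 activity read through cytochrome c reduction coupled to enzymatic H4B formation. Absorbance at 550 nm read within the linear phase. Kiapp derived by fitting a modified Morrison equation.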

In data set [3] the target is Bifunctional dihydrofolate reductase-thymidylate synthase (Trypanosoma brucei brucei) (UniProt Q27783). The experiment in a line: Inhibition of Trypanosoma brucei DHFR-mediated reduction of cytochrome c at upto 30 uM. In outline:
(§1)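 DHFR (T. brucei or human) activity followed by cytochrome c reduction coupled to enzymatic tetrahydrofolate production: 20 mM sodium citrate, 1 mM EDTA, H2F (4.4 μM), cytc (81 μM), NADPH (100 μM), pH 7.4. Absorbance at 550 nm read within the linear phase. Compounds tested up to 30 μM if PTR1 Kiapp below 1 μM, otherwise up to 500 μM.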

In data set [4] the target is T3, Dihydrofolate reductase (Homo sapiens) (UniProt P00374).
T3 sequence (whole entry): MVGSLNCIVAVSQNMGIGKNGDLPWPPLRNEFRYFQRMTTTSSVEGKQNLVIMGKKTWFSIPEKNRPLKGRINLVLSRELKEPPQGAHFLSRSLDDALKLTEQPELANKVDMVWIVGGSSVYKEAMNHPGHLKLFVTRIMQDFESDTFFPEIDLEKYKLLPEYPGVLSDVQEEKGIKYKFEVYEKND
The experiment in a line: Inhibition of human DHFR-mediated reduction of cytochrome c at upto 30 uM. A digest of the protocol:
as §1

The target of data set [5] is Bifunctional dihydrofolate reductase-thymidylate synthase (Trypanosoma brucei brucei) (UniProt Q27783). Briefly: Inhibition of Trypanosoma brucei DHFR-mediated reduction of cytochrome c at upto 500 uM. In outline:
as §1

Data set [6] deals with T3, Dihydrofolate reductase (Homo sapiens). The experiment in a line: Inhibition of human DHFR-mediated reduction of cytochrome c at upto 500 uM. A digest of the protocol:
as §1

The subject of another data set is Trypanosoma brucei. The experiment in a line: Antitrypanosomal activity against Trypanosoma brucei by cell culture assay. In kind it is functional, organism-based.
A short description of data set [7]: Distribution coefficient, log D of the compound. The class given is physicochemical. The note with it: octanol/water.

The structures appear in SMILES notation. The source made the active and inactive calls. The calls are words filed in the database; no cut-off is given here.

Bifunctional dihydrofolate reductase-thymidylate synthase (Trypanosoma brucei brucei), sequence (Q27783 whole entry, looked up): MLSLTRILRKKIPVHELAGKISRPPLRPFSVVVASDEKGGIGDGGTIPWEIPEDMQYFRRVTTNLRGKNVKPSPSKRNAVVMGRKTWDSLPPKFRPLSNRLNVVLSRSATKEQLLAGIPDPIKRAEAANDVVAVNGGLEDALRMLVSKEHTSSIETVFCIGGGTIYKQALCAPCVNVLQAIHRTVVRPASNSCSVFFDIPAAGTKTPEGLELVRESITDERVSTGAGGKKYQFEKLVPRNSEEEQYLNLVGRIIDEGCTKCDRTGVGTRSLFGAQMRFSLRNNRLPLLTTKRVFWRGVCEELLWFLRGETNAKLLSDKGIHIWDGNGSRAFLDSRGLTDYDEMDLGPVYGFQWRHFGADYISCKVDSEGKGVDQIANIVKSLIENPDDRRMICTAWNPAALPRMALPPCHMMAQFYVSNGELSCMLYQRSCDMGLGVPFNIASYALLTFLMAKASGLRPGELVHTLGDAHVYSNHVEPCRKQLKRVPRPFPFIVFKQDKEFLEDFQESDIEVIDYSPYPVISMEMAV

Broadly, the inhibition is the change of the read-out against control, counted positive when it falls. With `c1ccc(CCNc2ncnc3[nH]cnc23)cc1`, in data set [1], the inhibition was found to be 66.4%.
With `Nc1nc(C2CCCCC2)n[nH]1`, the inhibition in data set [1] is 45.1%.
Same read-out and setting: under `Nc1nc(-c2ccc3c(c2)CCC3)cs1` stands 32.3%.
`Nc1nc2ccccc2n1Cc1ccc(Cl)c(Cl)c1`: the Ki in data set [2] is 0.4 µM. The inhibition result in data set [3] and in data set [4] was “inactive” throughout.
In the case of `Cc1[nH]c(=O)[nH]c(=O)c1Cc1ccccc1`, the inhibition in data set [1] is -0.3%.
The same measure, in the same setting: under `Nc1nc(CCc2n[nH]c(N)n2)n[nH]1` stands 6.9%; under `Nc1nnc(SCC(=O)NCc2ccc3c(c2)OCO3)[nH]1`, 38.5%; under `CC(C)CSc1n[nH]c(N)n1`, 0.9%.
On the same count and under the same terms, under `O=C(Nc1c[nH]c(=O)[nH]c1=O)c1ccccc1F` stands 7.9%; under `Cc1ccc(-c2n[nH]c(N)n2)cc1`, 20.2%.
On the same count and under the same terms, under `O=C(Cc1ccccc1Cl)Nc1c[nH]c(=O)[nH]c1=O` stands 21%; under `O=C(Nc1ncnc2nc[nH]c12)c1ccccc1`, 4.5%; under `Nc1nc(NCc2ccc(F)cc2)n[nH]1`, 19.3%.
Consider `c1nc(NCC2CCCO2)c2nc[nH]c2n1` (centres undefined), for which the inhibition in data set [1] turned out to be 25.1%.
The same measure, in the same setting: under `CNc1nc(N)c(C(=O)C(C)(C)C)s1` stands 23%.
Consider `Nc1nc2ccccc2n1CCc1ccccc1`, for which the inhibition entry in data set [5] and in data set [6] was “inactive” each time.
Consider `O=c1cc(Nc2ccc(Cl)cc2)[nH]c(=O)[nH]1`, for which the inhibition in data set [1] came to 11.8%.
On the same count and under the same terms, under `Nc1nc(SCC(=O)NCc2ccco2)n[nH]1` stands 3.3%.
On the same count and under the same terms, under `Cc1ccc(CNc2n[nH]c(N)n2)cc1` stands 44.2%; under `Nc1nc(-c2ccc(Br)cc2)n[nH]1`, -0.8%; under `O=c1[nH]cc(/N=C/c2ccc(Br)cc2)c(=O)[nH]1`, 4.5%.
Regarding `Cc1ccc(CSc2n[nH]c(N)n2)c(C)c1`, in data set [1], the inhibition is 17.6%.
As to `COC(=O)c1ccc2nc(N)sc2c1`, the Ki in data set [2] came out at 21.1 µM. In addition, the inhibition entry in data set [5] and in data set [6] was “inactive” in each case.
`CCc1n[nH]c(N)n1`: the inhibition in data set [1] is -3.5%.
With `Cc1cccc(-c2ccc3nc(N)[nH]c3c2)c1`, the Ki in data set [2] turned out to be 9.8 µM. Also, the inhibition result in data set [5] and in data set [6] was “inactive” each time.
One may read the EC50 as the concentration giving half of the maximal effect. A higher EC50 goes with a less potent agent. In general, logD refers to lipophilicity at a set pH, counting ionised and neutral species. A low value points to lower lipophilicity. Take `Nc1nc2cccc(-c3ccccc3)c2n1Cc1ccc(Cl)c(Cl)c1`: in data set [2], the Ki worked out at 0.007 µM. In addition, the inhibition entry in data set [3] and in data set [4] was “inactive” throughout. The compound also gave an EC50 in the data set on Trypanosoma brucei of 10 µM. In data set [7], this compound returned a logD of 3.7.
On to `CC(Nc1c[nH]c(=O)[nH]c1=O)c1ccccc1` (centres undefined), for which the inhibition in data set [1] came to 17.4%.
As to `O=c1[nH]cc(COCc2ccccc2)c(=O)[nH]1`, in data set [1], the inhibition came to 5.7%.
For `Nc1nc(-c2ccc(O)cc2)cs1`, in data set [1], the inhibition turned out to be 43.2%.
For the compound `Nc1nc(Cc2nnc(N)[nH]2)n[nH]1`, the inhibition in data set [1] worked out at 11.4%.
Turning to `Nc1nc2ccc(Cl)cc2[nH]1`, in data set [2], the Ki came out at 10.6 µM. In data set [1], the inhibition was determined as 72.3%. In addition, the inhibition entry in data set [5] is “inactive”. Further, the result in data set [6] was inactive.
In the case of `Nc1nc(-c2ccccc2Cl)n[nH]1`, the inhibition in data set [1] was 9.3%.
On the same count and under the same terms, under `CC(C)c1n[nH]c(N)n1` stands 3.9%.
Consider `Nc1nc2ccc(C(=O)N3CCCCC3)cc2s1`, for which the Ki in data set [2] came out at 141 µM. The inhibition in data set [1] worked out at 49.9%. Besides, the inhibition result in data set [5] and in data set [6] was “inactive” in each case.
As to `Nc1nc2cccc(Cl)c2n1Cc1ccc(Cl)c(Cl)c1`, the Ki in data set [2] was 0.51 µM. The inhibition entry in data set [3] and in data set [4] was “inactive” throughout.
As for `Nc1nc2ccccc2[nH]1`, the Ki in data set [2] was found to be 288 µM. Moreover, the inhibition entry in data set [5] and in data set [6] was “inactive” in each case.
On to `Cc1cc(C)n(-c2cc(=O)[nH]c(=O)[nH]2)n1`, for which, in data set [1], the inhibition is -4%.
Take `Nc1nnc(-c2ccc(Cl)cc2Cl)[nH]1`: the inhibition in data set [1] was found to be 18.8%.
As for `Nc1nc(CNC(=O)c2ccccc2)n[nH]1`, in data set [1], the inhibition was 10.7%.
Regarding `OCCNc1ncnc2[nH]cnc12`, the inhibition in data set [1] stood at 5.9%.
As to `N#Cc1ccc(CSc2nnc(N)s2)cc1`, the inhibition in data set [1] is 23.1%.
On the same count and under the same terms, under `Oc1ncc(/N=C/c2ccccc2)c(O)n1` stands 22.8%.
The same measure, in the same setting: under `CNc1nc(N)c(C(=O)c2ccccc2)s1` stands 18.1%; under `Nc1nc(-c2ccncc2)cs1`, 31.3%.
Still for that read-out and setting: under `O=c1[nH]c(=O)c2c(-c3ccccc3)csc2[nH]1` stands 36.3%.
In the case of `CCCOc1cccc2nc(N)n(Cc3ccc(Cl)c(Cl)c3)c12`, the Ki in data set [2] came out at 0.047 µM. For the same compound, the inhibition entry in data set [3] and in data set [4] was “inactive” throughout.
In the case of `COc1ccccc1-c1nnc(N)[nH]1`, the inhibition in data set [1] is 19.8%.
On to `CCn1c(N)nc2ccccc21`, for which the Ki in data set [2] was over 200 µM. In addition, the inhibition result in data set [5] and in data set [6] was “inactive” in each case.
With `CC(C)CC(=O)Nc1c[nH]c(=O)[nH]c1=O`, the inhibition in data set [1] was found to be 5%.
